Compound activity: PubChem, several laboratories
This excerpt belongs to a sample that is enriched for hits.
CTSL1 counter = Fasciola hepatica cathepsin L1 inhibitors, primary screen, counter-screen for PFM18AAP inhibitor project, biochemical, QFRET, fluorogenic peptide substrate. inhibition, % at 5.96 µM. recombinant F. hepatica cathepsin L1, Z-Leu-Arg-MCA fluorescence. actives 0.49% (n = 300,000). AID 1906, 2009;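 active means inhibition above the mean of all tested compounds plus 3 SD, set per screening campaign, cut at about 17% in these data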;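 further: 0% = plate median of test compound wells and 100% = 1 µM Z-Phe-Ala-diazomethylketone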
CHOP UPR activ = activators of apoptotic CHOP UPR arm, primary screen, cell-based, CHO-CHOP luciferase reporter, luminescence, uHTS. UPR activation; percent of tunicamycin response over DMSO baseline. activation, % at 10 µM. actives 0.34% (n = 330,000);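 active means at 10 µM dose, activation of 40% or more, normalized to positive control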;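 further: 100% = tunicamycin at 10 µg/mL and 0% = DMSO alone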
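Evaluation: % reporter activation, DMSO baseline versus tunicamycin full activation; System: CHO-CHOP luciferase reporter cell line; Input: 500 cells/well; Incubation: 6 h compound treatment, 37 °C; Measured by: Steady-Glo luciferase luminescence; Dosing: one dose, 10 µM in 0.5% DMSO; Buffer or medium: F12 medium, 10% FBS; Benchmarks: positive tunicamycin 10 µg/mL, negative DMSO alone.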
UPR XBP1 act = activators of adaptive XBP1 UPR arm, primary screen, cell-based, CHO-XBP1 luciferase reporter, luminescence, uHTS. IRE1-XBP1 UPR activation; percent of tunicamycin response, DMSO as zero. activation, % at 20 µM. AID 463104, 2010. actives 0.33% (n = 330,000);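 active means versus positive control, 20 µM dose yields 30% or more activation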;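 further: 100% = tunicamycin at 10 µg/mL and 0% = DMSO only wells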
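Assay system: CHO-XBP1 luciferase reporter cells; Schedule: 6 h treatment, 37 °C; Detection: glow luminescence from Steady-Glo reagent; Benchmarks: high control tunicamycin 10 µg/mL final, low control DMSO vehicle only.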
CHOP inhibitor = inhibitors of CHOP promoter induction, primary screen, cell-based, unfolded protein response, luciferase reporter; actives 3.8% (n = 220,000); AID 2732, 2010; CHO-K1 CHOP-promoter luciferase, tunicamycin-induced, 15-18 h; inhibition, % at 10 µM;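 active means compounds that reduced the stress-induced luciferase reporter signal by more than about 70% of percent inhibition, limit read from the data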;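 further: 0% = tunicamycin plus vehicle and 100% = wells without tunicamycin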
UCH37 DUB inh = inhibitors of human UCH37 deubiquitinase, primary screen, biochemical, Ub-AMC cleavage, fluorescence; actives 0.33% (n = 330,000); inhibition, % (concentration not given with the values); purified proteasome/UCH37; Ubiquitin carboxyl-terminal hydrolase isozyme L5 (Homo sapiens), Q9Y5K5; AID 588478, 2011;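 active means mean inhibition over replicate wells above about 20%, limit read from the data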;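 further: 0% = compound-free wells with enzyme and 100% = wells lacking proteasome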
Target sequence (Q9Y5K5 whole entry, looked up): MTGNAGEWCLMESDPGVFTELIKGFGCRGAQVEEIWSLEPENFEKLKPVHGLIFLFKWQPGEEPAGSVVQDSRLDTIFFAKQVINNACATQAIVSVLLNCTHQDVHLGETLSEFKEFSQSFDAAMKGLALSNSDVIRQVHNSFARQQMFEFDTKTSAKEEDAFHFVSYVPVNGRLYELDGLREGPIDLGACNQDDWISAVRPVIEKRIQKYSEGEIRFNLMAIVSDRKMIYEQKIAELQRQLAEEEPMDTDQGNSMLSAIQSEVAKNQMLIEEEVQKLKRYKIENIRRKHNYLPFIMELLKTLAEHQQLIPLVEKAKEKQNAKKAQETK
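assay system = human UCH37 enzyme supplied as purified proteasome complex | amount = proteasome at 0.15 nM in the dispensed enzyme solution | schedule = 30 min compound-proteasome preincubation then 25 min substrate reaction, room temperature | measured by = fluorescence, ex 355 nm, em 460 nm | benchmarks = no-proteasome wells (full inhibition) and compound-free wells (no inhibition)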
The depositor's hits bear a star.

O=S(=O)(c1ccccc1)C1(C2CC(c3ccccc3)=NO2)CC(O)C1 (stereo not drawn) was read as CTSL1 counter -5, CHOP UPR activ -1, UPR XBP1 act 5 and UCH37 DUB inh 28*.
`CCCN(CCC)c1nc(NC2CCN(C(=O)OCC)CC2)nc(OC)n1` gave CTSL1 counter 2, CHOP UPR activ 2, UPR XBP1 act -5, CHOP inhibitor 72* and UCH37 DUB inh 3.
`CC(=NNC(=O)c1ccc2ccccc2c1)c1cccnc1` gave UCH37 DUB inh 1.
Screening CCn1c(SCC(=O)Nc2nc(-c3ccc(C)cc3)cs2)nnc1-c1ccccc1O returned CTSL1 counter 2, CHOP UPR activ 3, UPR XBP1 act -2, CHOP inhibitor 86* and UCH37 DUB inh 5.
COc1ccc(-c2cc(C(=O)Nc3ccc(S(N)(=O)=O)cc3)c3ccccc3n2)cc1OC was read as CTSL1 counter 0, CHOP UPR activ -1, UPR XBP1 act 3 and UCH37 DUB inh -116.
`O=C(CN1C(=O)c2ccccc2S1(=O)=O)c1ccc(F)cc1` gave CTSL1 counter 10, CHOP UPR activ -7, UPR XBP1 act -10, CHOP inhibitor 38 and UCH37 DUB inh 6.
`CCNC(=S)NN=Cc1ccc(C#N)cc1` gave UCH37 DUB inh 7.
`Fc1ccc(/C=C\c2nccc3c2[nH]c2ccccc23)cc1` gave CTSL1 counter 4, CHOP UPR activ 2, UPR XBP1 act 5, CHOP inhibitor 90* and UCH37 DUB inh -179.
COc1cc(C(=O)Oc2cccc(Nc3ncnc4ccccc34)c2)cc(OC)c1OC was read as CTSL1 counter 0, CHOP UPR activ 0, UPR XBP1 act 2, CHOP inhibitor 92* and UCH37 DUB inh -25.
Cc1ccc(SC(C)C(=O)Nc2ccncc2)cc1 (stereo not drawn) was read as CTSL1 counter -3, CHOP UPR activ 0, UPR XBP1 act 0, CHOP inhibitor 42 and UCH37 DUB inh 3.
Cc1nc2ccccc2n1C(=NS(=O)(=O)c1ccc(Br)cc1)c1ccccc1 was read as UCH37 DUB inh 2.
Screening COC(=O)c1c(NC(=O)COC(=O)CNC(=O)C2CCCCC2)sc(C)c1C returned CTSL1 counter 15, CHOP UPR activ 0, UPR XBP1 act 2, CHOP inhibitor 78* and UCH37 DUB inh -31.
For CCOC(=O)C1=C(C)NC(SCC(=O)Nc2nc(C)cs2)=C(C#N)C1c1cccs1 (stereo not drawn) the results were CTSL1 counter 2, CHOP UPR activ 0, UPR XBP1 act -2, CHOP inhibitor 75* and UCH37 DUB inh -3.
`CC(=NNc1ccc([N+](=O)[O-])cc1)c1ccc2c(c1)OCO2` gave UCH37 DUB inh 3.
`CC1=CC(=O)c2c(O)ccc(O)c2C1=O` gave CTSL1 counter 18* and CHOP inhibitor 106*.
`CCCN(CCC)C(=O)CC(c1ccccc1)c1cc(Br)ccc1O` (stereo not drawn) gave CTSL1 counter -4, CHOP UPR activ -1, UPR XBP1 act 0, CHOP inhibitor 92* and UCH37 DUB inh 3.
Cc1cc[n+](CC[n+]2ccc(C)cc2)cc1 was read as CTSL1 counter 1, CHOP UPR activ 3, UPR XBP1 act -1 and UCH37 DUB inh -1.
`Cc1n[nH]c(=O)c2c(NC(=O)CSc3ncccn3)oc(C)c12` gave CTSL1 counter -4, CHOP UPR activ 0, UPR XBP1 act -3 and UCH37 DUB inh 3.
`CC1=NN(/C(=N/c2nnc(C)s2)Nc2ccc(C)cc2)[C@H](c2ccc(C)cc2)S1` gave UCH37 DUB inh 5.
Screening O=C1C(Cl)=C(N2CCCCCC2)C(=O)N1c1ccc(Cl)cc1 returned CTSL1 counter 11, CHOP UPR activ 2, UPR XBP1 act -5 and UCH37 DUB inh 2.
For COc1ccc(C=NNc2ncnc(Cl)c2N)cc1OC the results were UCH37 DUB inh 14.
For Cc1ccc(-c2nn(-c3ccccc3)cc2C=NO)cc1 the results were UCH37 DUB inh 3.
O=c1cc2c(nn1Cc1ccc(Cl)cc1)-c1ccccc1CC2 was read as CTSL1 counter 2, CHOP UPR activ 0, UPR XBP1 act -3, CHOP inhibitor 88* and UCH37 DUB inh 0.
CC(=NNC(=O)c1ccc2ccccc2c1)c1cccs1 was read as UCH37 DUB inh -2.
For O=C(Nc1ccc2oc(-c3cccc(F)c3)nc2c1)c1ccccc1F the results were CTSL1 counter -1, CHOP UPR activ 7, UPR XBP1 act 10, CHOP inhibitor 73* and UCH37 DUB inh -205.
For O=c1c2c3nc4ccccc4nc3n(Cc3ccccc3)c2ncn1Cc1ccco1 the results were CHOP inhibitor 74* and UCH37 DUB inh -7.
`CCN(CC)c1nc(N)c2c(N)n(-c3ccccc3C)c(=S)c(C#N)c2c1C#N` gave CTSL1 counter 12, CHOP UPR activ 2, UPR XBP1 act -1, CHOP inhibitor -26 and UCH37 DUB inh 21*.
`CCOc1cc(C=NN=C(N)N)ccc1OCc1ccc(Cl)cc1` gave UCH37 DUB inh 2.
Screening Cn1cccc1C(=O)OCC(=O)Nc1ccc2c(c1)OCO2 returned CTSL1 counter -2, CHOP UPR activ 7, UPR XBP1 act 1, CHOP inhibitor -13 and UCH37 DUB inh 2.
`O=C(/C=C/c1ccc([N+](=O)[O-])cc1)Nc1ncc([N+](=O)[O-])s1` gave CHOP inhibitor 94* and UCH37 DUB inh 9.
CSCCC(NS(=O)(=O)c1ccc(Cl)cc1)C(=O)OCC(=O)NC12CC3CC(CC(C3)C1)C2 (stereo not drawn) was read as CTSL1 counter -5, CHOP UPR activ -1, UPR XBP1 act -2, CHOP inhibitor 74* and UCH37 DUB inh -1.
O=C1C=C(O)c2cccc(O)c2C1=O was read as CTSL1 counter 0, CHOP UPR activ 1, UPR XBP1 act -1 and CHOP inhibitor -11.
`CC(C)Cn1cc(C(=O)NCc2cccs2)c2c3ccccc3n(C)c2c1=O` gave CTSL1 counter 6, CHOP UPR activ -1, UPR XBP1 act -3, CHOP inhibitor 94* and UCH37 DUB inh -42.
Screening COc1cccc(N2CCN(C3CC(=O)N(c4ccc(C)c(Cl)c4)C3=O)CC2)c1 (stereo not drawn) returned CTSL1 counter -2, CHOP UPR activ -2, UPR XBP1 act -2, CHOP inhibitor 55 and UCH37 DUB inh 4.
For COc1ccc(NC(=O)c2oc3ccccc3c2NC(=O)C2CC2)cc1 the results were CTSL1 counter 3, CHOP UPR activ 1, UPR XBP1 act 2, CHOP inhibitor 23 and UCH37 DUB inh -12.
`O=C(c1cc2nc(-c3ccco3)cc(C(F)(F)F)n2n1)N1CCCc2ccccc21` gave CTSL1 counter 1, CHOP UPR activ 1, UPR XBP1 act 0, CHOP inhibitor 71* and UCH37 DUB inh -7.
